Measurements: ChEMBL document CHEMBL1144720, “Diarylheptanoids and a monoterpenoid from the rhizomes of Zingiber officinale: antioxidant and cytoprotective properties” (J Nat Prod, 2008)
Active and inactive are the calls of the source. The calls are words filed in the database; no cut-off is given here.

Assays:
[1] = system: Hepatocyte; experiment: Cytotoxicity against rat hepatocytes upto 100 uM after 48 hrs; type: cell-based
In short: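 Primary cultured rat hepatocytes incubated with compounds up to 100 µM for 48 h to check cytotoxicity.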

[2] = system: KB; experiment: Cytotoxicity against human KB cells after 3 to 5 days by MTT assay; type: functional, cell-based
[3] = Antioxidant activity assessed as superoxide radical anion scavenging activity; type: functional
In short: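 In vitro superoxide scavenging: superoxide generated by phenazine methosulfate–NADH system, detected as reduced nitroblue tetrazolium absorbance at 560 nm; dose–response used to derive IC50.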

[4] = system: Liver; experiment: Antioxidant activity in BALB/c mouse liver microsomes assessed as inhibition of free radical-induced lipid peroxidation after 60 mins; type: functional, Microsome; settings: 1 h
In short: (§1)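 Mouse liver microsomes subjected to free radical-induced lipid peroxidation; formation of lipid peroxides measured with compounds over a concentration range, IC50 derived; mean ± SEM, n = 4.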

[5] = system: Hepatocyte; experiment: Antioxidant activity against tert-butyl hydroperoxide-induced oxidative stress in Sprague-Dawley rat hepatocytes at 100 uM after 24 hrs by lactate dehydrogenase assay; type: functional, cell-based
In short: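 Primary rat hepatocyte cultures pretreated with compounds for 24 h, compounds removed, then exposed to tert-butyl hydroperoxide; cell damage read as lactate dehydrogenase leakage into culture medium; mean ± SEM, n = 4.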

[6] = system: Liver; experiment: Antioxidant activity in BALB/c mouse liver microsomes assessed as complete inhibition of free radical-induced lipid peroxidation at 40 uM after 60 mins; type: functional; settings: Microsome; in short: as §1
[7] = system: Liver; experiment: Antioxidant activity in BALB/c mouse liver microsomes assessed as complete inhibition of free radical-induced lipid peroxidation at 20 uM after 60 mins; type: functional; settings: Microsome; in short: as §1

SMILES	IC50 [3] [µM]	IC50 [4] [µM]	Activity [1]	Activity [2]	Activity [5]	Activity [6]	Activity [7]
COc1cc(CCC(O)CC(=O)CCc2cc(O)c(O)c(OC)c2)ccc1O (stereo not given)	–	–	Non-toxic	Not toxic	–	–	–
COc1cc(CCC(=O)CC(O)CCc2cc(O)c(O)c(OC)c2)ccc1O (stereo not given)	–	–	Non-toxic	Not toxic	–	–	–
COc1cc(CCC(=O)CC(O)CCc2ccc(O)c(O)c2)ccc1O (stereo not given)	36.4	17.1	Non-toxic	Not toxic	Active	–	Active

More lines, main results first:

IC50 [3] [µM]	IC50 [4] [µM]	SMILES	Activity [1]	Activity [2]	Activity [5]	Activity [6]	Activity [7]
39.9	21.9	COc1cc([C@@H]2C[C@@H](O)C[C@H](CCc3ccc(O)c(O)c3)O2)cc(O)c1O	Non-toxic	Not toxic	Active	Active	–
48.1	27.9	COc1cc([C@@H]2C[C@H](O)C[C@H](CCc3ccc(O)cc3)O2)cc(O)c1O	–	–	Active	Active	–
